Experimental data from ChEMBL document CHEMBL3425495, “Perturbation of the c-Myc-Max protein-protein interaction via synthetic α-helix mimetics” (J Med Chem, 2015).
Each block holds one compound with its values, some of them ahead of it. The source made the active and inactive calls. No cut-off for these calls is given here.

How the values were obtained:
c-Myc/Max [1] = biological target: T1, c-Myc/Max (Homo sapiens, UniProt P01106+P61244); settings: 6.3 to 50 uM
NCI-H460 = assay: Induction of neutral lipid accumulation in human H460 cells assessed as ratio of mean florescent intensity of compound treated to control cells at 40 uM after 48 hrs by flow cytometry; format: functional
How it was run: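 Sub-confluent H460 cells given compound 48 h; trypsinised, washed, stained 30 min at ambient temperature with BODIPY […]/503 (stock 50 µg/ml, 0.9 ml added to 0.1 ml cells); flow cytometry of ≥10⁴ events; mean fluorescence of treated over untreated cells; biological triplicates, ± one standard error.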

c-Myc/Max [2] = biological target: T1, c-Myc/Max; settings: 6.3 to 50 uM; remark: listed apart in the source
Daudi = assay: Antiproliferative activity against c-Myc-overexpressing human Daudi cells after 3 days by MTT assay; format: functional, cell-based; settings: 72 h
How it was run: (§1)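 Cells at >90% viability seeded at 2×10³ cells/well in fresh growth medium with 10-point serial dilutions of compound; 3-day incubation; viability by MTT, relative to untreated cells; each point in at least triplicate; IC50 from dose–response. HO15.19-wt-Myc are myc−/− rat fibroblasts with c-Myc restored by stable retroviral transduction.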

[3] = biological target: Protein max (Homo sapiens) (UniProt P61244); assay: Binding affinity to human recombinant 15N labeled Max(S) homodimer assessed as chemical shift up to 100 uM by NMR spectroscopy
c-Myc/Max [4] = biological target: T1, c-Myc/Max; assay: Disruption of human recombinant c-Myc-Max(S)/DNA (unknown origin) binding assessed as complex level at 100 uM by electrophoretic mobility shift assay relative to control; format: protein-complex assay
How it was run: (§2)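 Recombinant c-Myc 353–437 bHLH-ZIP with full-length Max(S), or Max(L) alone, from E. coli (His₆ removed by TEV), each 30 nM, with 30 nM HEX-labelled double-stranded oligonucleotide bearing a c-Myc site; buffer 1× PBS pH 7.3, 1 mM EDTA, 0.1% NP40, 5% glycerol, 1 mM DTT, 400 µg/mL BSA; complex level relative to DMSO control; three independent EMSAs.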

c-Myc/Max [5] = biological target: T1, c-Myc/Max; assay: Binding affinity to human recombinant 15N labeled c-Myc-Max(S) heterodimer assessed as chemical shift up to 100 uM by NMR spectroscopy; format: protein-complex assay
[6] = Antiproliferative activity against rat HO15.19-wt-Myc cells after 3 days by MTT assay; format: functional, cell-based; settings: HO15.19, 72 h
How it was run: as §1

[7] = Cell cycle arrest in human HL60 cells assessed as accumulation at S phase at 15 uM after 24 hrs by propidium iodide staining-based flow cytometric analysis (reference value: 58.4%); format: functional; settings: HL-60
[8] = Antiproliferative activity against human ANBL-6 cells after 3 days by MTT assay; format: functional, cell-based; settings: ANBL-6, 72 h
How it was run: as §1

[9] = Antiproliferative activity against human INA-6 cells after 3 days by MTT assay; format: functional, cell-based; settings: INA-6, 72 h
How it was run: as §1

[10] = biological target: Nuclear factor NF-kappa-B complex (Homo sapiens) (UniProt Q00653+P19838+Q04206); assay: Inhibition of NFkappaB binding site (unknown origin) expressed in human HeLa cells assessed as inhibition of luciferase after 6 hrs; format: cell-based
How it was run: (§3)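 HeLa cells stably carrying a labile luciferase under a minimal promoter with triplicated c-Myc or NF-κB sites, methotrexate-amplified; 10⁶ cells seeded, next day compound for 6 h; lysates assayed in triplicate, normalised to protein, background (mutant-site line) subtracted, expressed relative to untreated cells (100%); mean ± 1 standard error.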

[11] = Cell cycle arrest in human HL60 cells assessed as accumulation at G0/G1 phase at 15 uM after 24 hrs by propidium iodide staining-based flow cytometric analysis (reference value: 31.2%); format: functional; settings: HL-60
HEK293 = assay: Antiproliferative activity against human HEK293 cells after 3 days by MTT assay; format: functional, cell-based; settings: HEK293, 72 h
How it was run: as §1

[12] = Antiproliferative activity against human U266 cells after 3 days by MTT assay; format: functional, cell-based; settings: U-266, 72 h
How it was run: as §1

[13] = biological target: Myc proto-oncogene protein (Homo sapiens) (UniProt P01106); assay: Inhibition of wild type c-Myc binding site (unknown origin) expressed in human HeLa cells assessed as inhibition of luciferase after 6 hrs; format: cell-based
How it was run: as §3

c-Myc/Max [14] = biological target: T1, c-Myc/Max; assay: Inhibition of human recombinant His-tagged c-Myc-Max(S) heterodimer binding to DNA at 3.1 to 50 uM after 30 mins by SPR analysis in presence of biotinylated E-box-containing oligonucleotides; format: protein-complex assay
[15] = Antiproliferative activity against human H460 cells after 3 days by MTT assay; format: functional, cell-based; settings: NCI-H460, 72 h
How it was run: as §1

[16] = Antiproliferative activity against human KJON cells after 3 days by MTT assay; format: functional, cell-based; settings: 72 h
How it was run: as §1

[17] = Cell cycle arrest in human HL60 cells assessed as accumulation at G2/M phase at 10 uM after 24 hrs by propidium iodide staining-based flow cytometric analysis (reference value: 10.3%); format: functional; settings: HL-60
c-Myc/Max [18] = biological target: T1, c-Myc/Max; assay: Induction of dissociation of […]-Max in human HL60 cells at 10 to 30 uM after 6 hrs by Co-immunoprecipitation (Co-IP) assay; format: cell-based; settings: HL-60
How it was run: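 About 5×10⁶ HL60 cells exposed 6 h to compound or DMSO; lysed in IP buffer; 300 µg cleared lysate immunoprecipitated overnight at 4 °C with anti-Max (1:200) and protein G-Sepharose; 10% SDS-PAGE, immunoblot with anti-c-Myc 9E10 (1:1000); input lysate kept for comparison.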

[19] = Antiproliferative activity against human JJN-3 cells after 3 days by MTT assay; format: functional, cell-based; settings: JJN-3, 72 h
How it was run: as §1

[20] = Cell cycle arrest in human HL60 cells assessed as accumulation at G0/G1 phase at 10 uM after 24 hrs by propidium iodide staining-based flow cytometric analysis (reference value: 31.2%); format: functional; settings: HL-60
[21] = Cell cycle arrest in human HL60 cells assessed as accumulation at S phase at 10 uM after 24 hrs by propidium iodide staining-based flow cytometric analysis (reference value: 58.4%); format: functional; settings: HL-60
c-Myc/Max [22] = biological target: T1, c-Myc/Max; assay: Disruption of human recombinant c-Myc-Max/DNA (unknown origin) binding assessed as complex level by electrophoretic mobility shift assay relative to control; format: protein-complex assay
How it was run: as §2

HeLa = assay: Antiproliferative activity against human HeLa cells after 3 days by MTT assay; format: functional, cell-based; settings: 72 h
How it was run: as §1

[23] = Cell cycle arrest in human HL60 cells assessed as accumulation at G2/M phase at 15 uM after 24 hrs by propidium iodide staining-based flow cytometric analysis (reference value: 10.3%); format: functional; settings: HL-60
c-Myc/Max [24] = biological target: T1, c-Myc/Max; assay: Inhibition of heterodimerization of human recombinant His-tagged c-Myc-Max(S) compound treated for 20 mins with c-Myc and followed by added Max(S) at 3.1 to 50 uM after 30 mins by SPR analysis in presence of biotinylated E-box-containing oligonucleotides; format: protein-complex assay
[25] = Antiproliferative activity against human IH-1 cells after 3 days by MTT assay; format: functional, cell-based; settings: IH-1, 72 h
How it was run: as §1

T1 sequence (P01106 whole entry): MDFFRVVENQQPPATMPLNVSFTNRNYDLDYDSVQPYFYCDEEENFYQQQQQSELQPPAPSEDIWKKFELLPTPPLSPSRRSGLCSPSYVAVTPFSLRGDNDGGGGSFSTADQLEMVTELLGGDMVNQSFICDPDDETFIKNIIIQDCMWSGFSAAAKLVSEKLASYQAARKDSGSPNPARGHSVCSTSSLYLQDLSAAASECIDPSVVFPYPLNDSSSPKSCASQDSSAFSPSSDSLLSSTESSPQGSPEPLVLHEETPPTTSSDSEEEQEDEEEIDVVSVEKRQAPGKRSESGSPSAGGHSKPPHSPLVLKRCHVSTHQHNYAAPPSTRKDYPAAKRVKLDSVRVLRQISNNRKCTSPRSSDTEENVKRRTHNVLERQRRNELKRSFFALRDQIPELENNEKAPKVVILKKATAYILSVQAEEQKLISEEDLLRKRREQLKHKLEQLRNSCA
T1 sequence (P61244 whole entry): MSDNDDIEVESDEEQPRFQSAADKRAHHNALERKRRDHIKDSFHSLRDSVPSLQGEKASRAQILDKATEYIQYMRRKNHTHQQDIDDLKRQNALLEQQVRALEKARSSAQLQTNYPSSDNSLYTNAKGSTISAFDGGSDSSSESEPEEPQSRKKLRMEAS
Sequence of Myc proto-oncogene protein (Homo sapiens) (P01106 whole entry): as the sequence (P01106 whole entry) above
Sequence of Protein max (Homo sapiens) (P61244 whole entry): as the sequence (P61244 whole entry) above
Sequence of Nuclear factor NF-kappa-B complex (Homo sapiens) (P19838 whole entry, looked up): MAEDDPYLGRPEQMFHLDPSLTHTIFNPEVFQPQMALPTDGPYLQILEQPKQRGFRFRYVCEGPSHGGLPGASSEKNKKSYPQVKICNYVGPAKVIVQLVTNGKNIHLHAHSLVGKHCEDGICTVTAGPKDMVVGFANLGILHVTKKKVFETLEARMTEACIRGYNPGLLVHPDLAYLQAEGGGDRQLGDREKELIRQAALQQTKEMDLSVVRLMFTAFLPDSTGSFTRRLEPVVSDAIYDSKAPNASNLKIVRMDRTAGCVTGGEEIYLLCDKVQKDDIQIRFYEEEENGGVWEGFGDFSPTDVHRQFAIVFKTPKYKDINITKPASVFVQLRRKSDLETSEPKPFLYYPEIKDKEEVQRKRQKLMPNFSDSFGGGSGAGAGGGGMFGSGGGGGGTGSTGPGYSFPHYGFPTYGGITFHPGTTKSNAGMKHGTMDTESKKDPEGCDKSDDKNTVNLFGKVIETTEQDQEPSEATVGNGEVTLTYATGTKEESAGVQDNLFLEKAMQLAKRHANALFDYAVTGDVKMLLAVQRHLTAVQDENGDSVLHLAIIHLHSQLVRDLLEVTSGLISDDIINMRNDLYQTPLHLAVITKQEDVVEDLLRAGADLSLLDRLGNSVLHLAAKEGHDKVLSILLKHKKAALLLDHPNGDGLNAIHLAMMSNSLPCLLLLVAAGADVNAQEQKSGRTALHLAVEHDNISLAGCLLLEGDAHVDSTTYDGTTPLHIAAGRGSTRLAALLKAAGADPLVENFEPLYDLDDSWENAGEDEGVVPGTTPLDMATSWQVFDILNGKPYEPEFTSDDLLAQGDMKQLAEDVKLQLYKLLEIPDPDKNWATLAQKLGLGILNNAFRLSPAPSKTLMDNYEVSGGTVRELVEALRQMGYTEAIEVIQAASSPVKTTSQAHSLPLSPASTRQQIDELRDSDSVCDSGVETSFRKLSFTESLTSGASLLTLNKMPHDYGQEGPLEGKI
Sequence of Nuclear factor NF-kappa-B complex (Homo sapiens) (Q00653 whole entry, looked up): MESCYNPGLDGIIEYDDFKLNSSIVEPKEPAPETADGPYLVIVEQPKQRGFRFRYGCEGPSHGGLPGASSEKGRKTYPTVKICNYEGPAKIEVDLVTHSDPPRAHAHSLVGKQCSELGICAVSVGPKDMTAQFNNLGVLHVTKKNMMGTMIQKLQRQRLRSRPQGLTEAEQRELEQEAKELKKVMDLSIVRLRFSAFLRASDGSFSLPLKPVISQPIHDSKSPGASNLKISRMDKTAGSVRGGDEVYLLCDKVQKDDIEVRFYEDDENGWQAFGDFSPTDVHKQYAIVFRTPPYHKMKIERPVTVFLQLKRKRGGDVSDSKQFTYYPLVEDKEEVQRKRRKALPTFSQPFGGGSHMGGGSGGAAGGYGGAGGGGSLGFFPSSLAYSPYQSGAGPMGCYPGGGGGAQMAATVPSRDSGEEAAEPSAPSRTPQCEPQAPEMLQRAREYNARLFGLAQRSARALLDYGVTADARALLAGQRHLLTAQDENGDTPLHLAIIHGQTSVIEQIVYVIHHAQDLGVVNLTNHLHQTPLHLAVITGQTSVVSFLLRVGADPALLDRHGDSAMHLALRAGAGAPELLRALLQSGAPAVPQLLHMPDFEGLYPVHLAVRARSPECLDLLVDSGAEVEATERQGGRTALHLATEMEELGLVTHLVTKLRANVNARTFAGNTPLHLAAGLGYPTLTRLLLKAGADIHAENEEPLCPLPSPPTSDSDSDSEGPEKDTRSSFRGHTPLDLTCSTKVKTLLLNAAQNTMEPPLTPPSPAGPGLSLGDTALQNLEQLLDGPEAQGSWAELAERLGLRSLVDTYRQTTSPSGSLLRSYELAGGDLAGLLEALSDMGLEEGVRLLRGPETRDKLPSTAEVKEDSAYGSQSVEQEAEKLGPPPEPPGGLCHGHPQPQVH
Sequence of Nuclear factor NF-kappa-B complex (Homo sapiens) (Q04206 whole entry, looked up): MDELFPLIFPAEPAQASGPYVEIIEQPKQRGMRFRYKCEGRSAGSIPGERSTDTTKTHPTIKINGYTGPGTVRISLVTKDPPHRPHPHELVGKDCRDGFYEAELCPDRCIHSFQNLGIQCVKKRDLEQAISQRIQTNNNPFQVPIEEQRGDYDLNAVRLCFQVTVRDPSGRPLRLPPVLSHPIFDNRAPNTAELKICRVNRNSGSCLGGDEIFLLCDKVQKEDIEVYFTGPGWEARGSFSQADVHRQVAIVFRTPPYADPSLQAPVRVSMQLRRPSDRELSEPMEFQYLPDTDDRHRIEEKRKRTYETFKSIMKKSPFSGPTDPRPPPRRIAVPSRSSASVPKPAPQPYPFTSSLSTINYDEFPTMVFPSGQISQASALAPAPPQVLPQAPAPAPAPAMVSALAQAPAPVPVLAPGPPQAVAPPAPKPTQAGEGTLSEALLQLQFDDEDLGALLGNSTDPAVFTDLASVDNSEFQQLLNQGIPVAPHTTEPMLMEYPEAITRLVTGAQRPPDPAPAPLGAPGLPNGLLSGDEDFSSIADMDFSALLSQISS

- inhibition (c-Myc/Max [1]): Active
- inhibition (c-Myc/Max [2]): Active
Structure (SMILES): O=[N+]([O-])c1ccc(Nc2ccccc2-c2ccccc2)c2nonc12
- Ratio (NCI-H460): 1.4

- IC50 (Daudi): 9.5 µM
- Activity [3]: inactive
- Activity (c-Myc/Max [4]): 0%
- Kd (c-Myc/Max [5]): 13 µM
- inhibition [10]: inactive
- inhibition [13]: Dose-dependent effect
- inhibition (c-Myc/Max [14]): Active
- Activity (c-Myc/Max [18]): inactive
- IC50 (c-Myc/Max [22]): 11.6 µM
- IC50 (HeLa): 10.8 µM
- inhibition (c-Myc/Max [24]): Active
Structure (SMILES): CC(C)COc1cc(C(=O)O)ccc1NC(=O)c1ccc([N+](=O)[O-])c(OCc2cccc3ccccc23)c1
- IC50 [6]: 14.1 µM
- Activity [7]: 23.3%
- IC50 [8]: 35.6 µM
- IC50 [9]: 18.1 µM
- Activity [11]: 71%
- IC50 (HEK293): 10.4 µM
- IC50 [12]: 46 µM
- IC50 [15]: 15.9 µM
- IC50 [16]: 23 µM
- Activity [17]: 0.77%
- IC50 [19]: 15.7 µM
- Activity [20]: 51.4%
- Activity [21]: 47.9%
- Activity [23]: 5.64%
- IC50 [25]: 20.6 µM
